Measured values reported in ChEMBL document CHEMBL3525903 (Drug Metab Dispos, 2013).
pIC50: −log10 of the molar value.

Legend:
Format in all cases: ADME, cell-based
[1] = target: ATP-binding cassette sub-family C member 2 (Homo sapiens, UniProt Q92887); assay: Inhibition of human MRP2 expressed in MDCK2 cells assessed as reduction of [3H]E217betaG substrate transport up to 100 uM by liquid scintillation counting; settings: mdck-ii
Procedure, shortened: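 Membrane vesicles made from MDCKII cells expressing BCRP or MRP2, and from parental cells (1 μg/μL protein). Run in Tris-sucrose buffer, pH 7.4, with 10 mM MgCl2, creatine phosphokinase and ATP, or AMP as control. Substrates: 0.035 μM [3H]E-sul for BCRP, 2 min; 0.033 μM [3H]E217βG for MRP2, 5 min; both at 37 °C. Stopped ice-cold, filtered, and counted by scintillation.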

[2] = Permeability assessed as human P-glycoprotein-mediated transport across apical to basolateral side expressed in pig LLC-PK1 cells by measuring membrane permeability time by Transwell experiment/liquid scintillation counting
[3] = Inhibition of human P-glycoprotein expressed in pig LLC-PK1 cells assessed as reduction of [3H]digoxin substrate transport from basolateral to apical side by liquid scintillation counting
[4] = system: P-glycoprotein; assay: Permeability assessed as human P-glycoprotein-mediated transport across basolateral to apical side expressed in pig LLC-PK1 cells at 500 uM by liquid scintillation counting
[5] = target: T1, Solute carrier organic anion transporter family member 1B1 (Homo sapiens, UniProt Q9Y6L6); assay: Inhibition of OATP1B1 (unknown origin) expressed in HEK293 cells assessed as reduction of [3H]E217betaG substrate uptake by liquid scintillation counting
T1 sequence (Q9Y6L6 whole entry): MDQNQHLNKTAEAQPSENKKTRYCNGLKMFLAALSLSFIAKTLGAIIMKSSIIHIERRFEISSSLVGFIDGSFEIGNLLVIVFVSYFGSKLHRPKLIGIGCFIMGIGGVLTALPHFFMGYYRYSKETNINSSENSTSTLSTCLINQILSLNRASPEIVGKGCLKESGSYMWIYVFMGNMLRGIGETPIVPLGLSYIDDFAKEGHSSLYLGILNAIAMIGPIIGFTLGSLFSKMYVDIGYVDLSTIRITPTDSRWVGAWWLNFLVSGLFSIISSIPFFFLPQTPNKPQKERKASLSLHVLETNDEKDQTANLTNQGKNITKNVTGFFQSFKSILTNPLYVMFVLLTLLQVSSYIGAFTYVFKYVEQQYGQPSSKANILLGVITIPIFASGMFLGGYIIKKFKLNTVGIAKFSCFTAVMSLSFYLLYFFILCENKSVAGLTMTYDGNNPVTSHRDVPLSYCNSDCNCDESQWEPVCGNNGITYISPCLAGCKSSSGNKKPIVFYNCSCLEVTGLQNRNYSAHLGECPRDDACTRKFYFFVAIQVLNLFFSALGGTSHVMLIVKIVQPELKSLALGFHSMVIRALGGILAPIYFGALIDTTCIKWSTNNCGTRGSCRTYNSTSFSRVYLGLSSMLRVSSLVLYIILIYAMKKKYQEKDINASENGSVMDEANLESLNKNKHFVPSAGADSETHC

Sequence of ATP-binding cassette sub-family C member 2 (Q92887 whole entry): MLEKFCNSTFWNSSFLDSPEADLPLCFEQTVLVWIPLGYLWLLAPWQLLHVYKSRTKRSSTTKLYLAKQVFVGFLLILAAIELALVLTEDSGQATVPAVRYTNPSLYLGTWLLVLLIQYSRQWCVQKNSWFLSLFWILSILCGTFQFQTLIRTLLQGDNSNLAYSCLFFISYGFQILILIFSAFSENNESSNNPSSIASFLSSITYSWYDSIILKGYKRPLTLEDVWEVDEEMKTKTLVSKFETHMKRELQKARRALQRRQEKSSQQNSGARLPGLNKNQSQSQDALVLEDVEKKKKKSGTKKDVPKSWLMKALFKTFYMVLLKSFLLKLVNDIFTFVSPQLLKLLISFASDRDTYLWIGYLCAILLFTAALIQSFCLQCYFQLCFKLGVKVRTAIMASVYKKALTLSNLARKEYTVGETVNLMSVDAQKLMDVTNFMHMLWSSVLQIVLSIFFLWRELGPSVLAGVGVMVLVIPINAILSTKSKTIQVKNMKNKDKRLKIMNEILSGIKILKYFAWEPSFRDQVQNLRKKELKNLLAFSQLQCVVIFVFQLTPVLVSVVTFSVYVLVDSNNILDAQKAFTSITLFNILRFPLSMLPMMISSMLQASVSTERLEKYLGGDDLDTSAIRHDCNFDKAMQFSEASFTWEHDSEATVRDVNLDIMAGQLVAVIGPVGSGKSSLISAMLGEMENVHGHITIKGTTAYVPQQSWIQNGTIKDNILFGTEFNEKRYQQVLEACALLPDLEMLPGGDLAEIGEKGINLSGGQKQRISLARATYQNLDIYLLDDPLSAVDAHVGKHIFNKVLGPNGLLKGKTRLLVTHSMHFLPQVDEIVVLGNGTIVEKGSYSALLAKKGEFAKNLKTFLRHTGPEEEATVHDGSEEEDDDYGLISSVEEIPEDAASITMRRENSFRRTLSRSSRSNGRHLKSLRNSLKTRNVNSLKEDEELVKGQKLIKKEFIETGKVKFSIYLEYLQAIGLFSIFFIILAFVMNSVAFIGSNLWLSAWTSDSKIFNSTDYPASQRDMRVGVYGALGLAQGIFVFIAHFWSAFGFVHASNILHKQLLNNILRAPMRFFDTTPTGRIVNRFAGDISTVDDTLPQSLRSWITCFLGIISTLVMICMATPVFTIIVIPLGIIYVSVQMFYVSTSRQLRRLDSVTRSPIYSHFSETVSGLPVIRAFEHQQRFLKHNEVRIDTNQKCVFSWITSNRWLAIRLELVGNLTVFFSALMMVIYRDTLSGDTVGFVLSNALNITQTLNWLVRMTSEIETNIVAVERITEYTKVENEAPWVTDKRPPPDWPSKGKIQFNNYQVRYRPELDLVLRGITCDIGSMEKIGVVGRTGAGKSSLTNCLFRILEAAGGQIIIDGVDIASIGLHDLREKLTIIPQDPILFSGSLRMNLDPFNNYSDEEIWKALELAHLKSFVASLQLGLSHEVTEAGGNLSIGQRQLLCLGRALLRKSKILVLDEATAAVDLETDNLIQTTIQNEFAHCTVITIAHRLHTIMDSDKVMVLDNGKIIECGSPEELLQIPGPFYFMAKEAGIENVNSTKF

CC#CCn1c(N2CCC[C@@H](N)C2)nc2c1c(=O)n(Cc1nc(C)c3ccccc3n1)c(=O)n2C [LINAGLIPTIN]
inhibition (INH) [1]: Not Active
Time [2]: 4.4 h
pIC50 [3]: 4.18
Papp B→A at 500 µM [4]: 15.7 ×10⁻⁶ cm/s
pIC50 [5]: < 4.00
